Screening data from PubChem.
Rows were chosen to be rich in hits. Some 1.9% of all compounds tested hit in one or more screens of this group.
Runt-CBFb FRET = inhibitors of RUNX1 Runt–CBFb binding, primary screen, biochemical, FRET, Cerulean-Runt, Venus-CBFb, uHTS | 220,000 tested, 0.46% active | inhibition, % at 20 µM | Runt-related transcription factor 1 (Homo sapiens) + Core-binding factor subunit beta … | Cerulean-Runt/Venus-CBFb FRET ratio 530/480, 1 h;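 active = inhibition over about 50% at 20 µM in the single-dose screen, limit read from the data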;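 note: 0% = DMSO wells and 100% = excess unlabeled CBFb competitor control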
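Assay system: Cerulean-tagged RUNX1 Runt domain (FRET donor) fusion protein / Amount: 100 nM each of Venus-CBFb and Cerulean-Runt domain / Medium: Tris buffer pH 7.5 with salts and BSA / Also added: Venus-CBFb 100 nM / Schedule: 1 h complex formation plus 1 h compound treatment, room temperature / Signal: FRET fluorescence / Read-out: loss of energy transfer signal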
LANA-H2B inh = blockers of LANA interaction with H2A/H2B – biochemical, FP readout, HTS, primary screen. inhibition, % (test concentration not listed). 320,000 tested, 0.6% active. AID 2629, 2010. cell-free LANA-H2A/H2B peptide, fluorescence polarization; in the data active = inhibition mostly above about 10%, no sharp cut-off; inactive = mostly below about 6.7%
Target sequence (Q9QR71 whole entry, looked up): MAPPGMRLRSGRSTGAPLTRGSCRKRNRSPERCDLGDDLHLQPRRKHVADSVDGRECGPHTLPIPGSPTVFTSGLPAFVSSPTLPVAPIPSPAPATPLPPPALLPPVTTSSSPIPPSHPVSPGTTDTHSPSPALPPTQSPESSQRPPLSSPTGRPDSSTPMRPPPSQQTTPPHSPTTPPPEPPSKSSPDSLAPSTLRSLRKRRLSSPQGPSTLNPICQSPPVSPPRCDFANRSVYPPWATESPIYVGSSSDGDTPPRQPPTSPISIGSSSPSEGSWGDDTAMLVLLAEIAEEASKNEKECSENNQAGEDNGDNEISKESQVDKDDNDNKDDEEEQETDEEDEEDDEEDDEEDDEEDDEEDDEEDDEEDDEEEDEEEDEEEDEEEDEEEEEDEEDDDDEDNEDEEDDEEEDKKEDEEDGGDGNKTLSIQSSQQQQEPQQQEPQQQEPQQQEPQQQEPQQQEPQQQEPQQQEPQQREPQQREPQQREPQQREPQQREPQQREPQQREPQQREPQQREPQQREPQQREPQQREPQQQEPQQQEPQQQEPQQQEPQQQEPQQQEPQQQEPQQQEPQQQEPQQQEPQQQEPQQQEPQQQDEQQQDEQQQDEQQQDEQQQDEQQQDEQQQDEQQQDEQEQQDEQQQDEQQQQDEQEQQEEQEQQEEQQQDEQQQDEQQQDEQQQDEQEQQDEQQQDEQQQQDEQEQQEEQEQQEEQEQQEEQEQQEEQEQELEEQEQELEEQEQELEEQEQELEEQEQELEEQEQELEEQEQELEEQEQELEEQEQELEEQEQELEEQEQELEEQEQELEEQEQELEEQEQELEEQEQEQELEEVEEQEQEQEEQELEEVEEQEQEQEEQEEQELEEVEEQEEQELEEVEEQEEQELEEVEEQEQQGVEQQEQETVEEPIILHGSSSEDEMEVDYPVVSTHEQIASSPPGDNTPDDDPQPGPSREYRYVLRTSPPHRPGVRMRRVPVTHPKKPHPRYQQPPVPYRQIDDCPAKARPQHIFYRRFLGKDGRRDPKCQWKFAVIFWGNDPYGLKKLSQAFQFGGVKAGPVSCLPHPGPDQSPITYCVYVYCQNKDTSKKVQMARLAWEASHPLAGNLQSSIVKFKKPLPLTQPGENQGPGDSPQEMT
CaV13 ICDI inh = Disruptors of the CACNA1D IQ motif to Ca2+-dependent inactivation inhibitor domain association, primary screening, Förster resonance energy transfer in intact living … | 340,000 tested, 0.098% active | HEK cells, CFP/YFP FRET ICDI-IQ, plate reader, 10 min; percent FRET-ratio fall versus neutral wells | inhibition, % at 12.3 µM;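 active = mean replicate inhibition of at least 30% and at least 1% of replicates passing that level; inconclusive = only one of the two criteria is met; inactive = neither criterion is met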;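 note: 0% = median of the neutral control wells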
HDAC3 inh = HDAC3 deacetylase inhibitors, primary screen, biochemical, fluorescence, cell-free homogeneous. 320,000 tested, 0.15% active. Histone deacetylase 3 (Homo sapiens), O15379. recombinant HDAC3, fluorogenic peptide/trypsin coupled. AID 2718, 2010. inhibition, % at 8.3 µM; in the data active = inhibition above about 26%, passing the limit was not always enough; inconclusive = no clear call, values can overlap the other calls
Runt-SMMHC FRET = inhibitors of RUNX1 Runt–CBFb-SMMHC binding, primary screen, biochemical, FRET, Cerulean-Runt, Venus-CBFb-SMMHC, uHTS. Runt-related transcription factor 1 (Homo sapiens) + Core-binding factor subunit beta …. Cerulean-Runt/Venus-CBFb-SMMHC FRET ratio 530/480, 1 h. inhibition, % at 20 µM. 220,000 tested, 0.74% active;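 active = mean inhibition across duplicate retests at 20 µM reaching about 50%, limit read from the data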;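 note: 0% = DMSO wells and 100% = wells with excess untagged CBFb-SMMHC; inhibitors lower the FRET ratio by blocking Runt binding to CBFb-SMMHC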
RanGTP-Imp inh = inhibitors of RanGTP-importin-beta interaction, primary screen, biochemical, FRET, CFP-Ran, YFP-importin-beta, homogeneous. 300,000 tested, 1.1% active. AID 2216, 2009. inhibition, % (test concentration not listed). cell-free CFP-Ran/YFP-importin-beta FRET ratio;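 active = more than half of the replicate wells show a fall in the fluorescence ratio signal beyond about 16%, limit read from the data, passing the limit was not always enough; inconclusive = exactly half of the replicate wells pass the set limit; inactive = fewer than half of replicates pass the limit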;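 note: 0% = DMSO wells and 100% = Ran loaded with GDP instead of GTP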
* marks the source's active call; other numbers are inactive results; u = inconclusive; x = no result given; + = active, no number.

SMILES	Runt-CBFb FRET	LANA-H2B inh	CaV13 ICDI inh	HDAC3 inh	Runt-SMMHC FRET	RanGTP-Imp inh
O=C(O)CCCCCNc1nc2ncn(Cc3ccccc3)c2c(=O)[nH]1	-1	-6	-10	1	-2	4
COCCNc1cc(C)nc2c3c(C)cc(C)nc3nn12	33	2	-6	-211	73*	50*
O=C(NCCc1ccccc1)C1CCN(S(=O)(=O)c2cccc3nsnc23)CC1	0	-1	-4	4	-10	2
CCOC(=O)C1CCN(c2nc3ccccc3n2CC(=O)c2ccccc2)CC1	2	-5	4	0	-1	21*
Cc1cc(C(=O)COC(=O)[C@H](C)NC(=O)c2ccco2)c(C)n1Cc1ccco1	-2	7	3	1	-2	-1
CCN(CC)CCN(C(=O)c1ccc(Br)s1)c1nc2cc3c(cc2s1)OCCO3	0	-1	-17	4	-3	4
COC(=O)c1ccc(Oc2c(C(F)(F)F)oc3c(CN4CCN(C)CC4)c(O)ccc3c2=O)cc1	-9	-3	x	-5	-31	39*
COc1ccc(C2C3=C(CC(C)(C)CC3=O)Nc3c2c(=O)[nH]c(=O)n3Cc2ccccc2)cc1OC (stereo not given)	56*	12	-1	-2	79*	88*
O=C(O)c1ccccc1-c1nc(-c2ccccc2)c(-c2ccccc2)[nH]1	1	3	-5	-5	4	-1
CCCNC(=O)C(Cc1ccc(Cl)cc1)NC(=O)c1ccc(C#N)cc1 (stereo not given)	x	-2	-3	3	x	x
CCOC(=O)CCc1c(C)c2ccc(OCC(=O)N(CC)CC)c(C)c2oc1=O	1	-3	-6	-43	-1	-3
O=C(O)CCNS(=O)(=O)c1ccc2c(c1)OCCCO2	1	13*	-7	2	2	-2
CCOC(=O)c1cc(-c2ccccc2)sc1NC(=O)CSc1nnc(N)s1	-6	+	96*	4	-1	5
COC(=O)c1ccc(-c2sc3nc(N4CCOCC4)c4c(c3c2N)CC(C)(C)OC4)o1	-2	-1	-6	1	-24	24*
CC(C)N1CC=C2C(C#N)=C(N)C(C#N)(C#N)C(c3ccccc3)C2C1 (stereo not given)	74*	+	-8	-16	63*	71*
CCC(C)NC(=O)CSc1nc2ccccc2c(=O)n1-c1c(C)n(C)n(-c2ccccc2)c1=O (stereo not given)	2	100*	-9	-1	-4	-2
COCCCN1C2=C(C(=O)CC(C)(C)C2)C(c2ccc(OC)c(OC)c2)C2=C1CC(C)(C)CC2=O	x	3	-20	0	x	1
CCCCCCNC(=O)N[C@@H](C(=O)NCCC[C@H]1CN2C(=NC[C@@H]2Cc2ccccc2)N1CCc1cccc(OC)c1)C(C)C	37	3	x	8	63*	2
Cc1ccc(-n2c(N)c(S(=O)(=O)c3ccccc3)c3nc4ccccc4nc32)cc1	x	-1	-5	-1	3	0
CCN(CC)CCNC(=O)Cn1ncc2ccccc2c1=O	0	2	-4	-3	0	-1
NC(=O)c1c(NC(=O)c2ccccc2Cl)sc2c1CCC2	x	0	0	-10	x	1
CN(C)c1ccc(-c2ccc3c(=O)c4ccccc4n(C)c3c2)cn1	x	1	-21	-27	x	19*
COc1ccc(N=c2oc3cc(O)ccc3cc2C(=O)NCC2CCCO2)cc1 (stereo not given)	82*	-2	15	-31	64*	173*
Nc1cccc2c1C(=O)N(C(=O)c1cccc(S(=O)(=O)N3CCCC3)c1)C2=O	-30	5	-16	2	62*	9
COc1cccc(/C(O)=C2/C(=O)C(=O)N(c3cc(C)on3)C2c2cccs2)c1 (stereo not given)	77*	-2	x	2	145*	1
SMILES	Runt-CBFb FRET	LANA-H2B inh	CaV13 ICDI inh	HDAC3 inh	Runt-SMMHC FRET	RanGTP-Imp inh
CC1=C(C)CS(=O)N(c2ccc(S(N)(=O)=O)cc2)C1 (stereo not given)	14	-3	-4	2	3	2
COc1ccccc1CCn1cnc(-c2ccccc2OC)c1C(C)C	x	x	-8	x	x	x
COc1ccc(C2C(C#N)=C(C)NC3=C2C(=O)CC(C)(C)C3)c(OC)c1 (stereo not given)	1	0	x	-11	21	2
COc1ccc(C(=O)NCCNc2nc3ccc(C)cc3cc2C#N)cc1	x	1	25	-23	x	65*
Cc1nnc(SCc2cccc([N+](=O)[O-])c2)o1	0	-2	-7	11	-1	3
Cn1c(=O)c2cn(-c3ccccc3)cc2n(C)c1=O	-1	-2	-4	0	-1	u
Cc1cccc(-n2c(SCC(=O)N3CCCC3)nnc2-c2ccccn2)c1C	0	-1	x	-5	-1	1
O=C(O)c1cc(-c2ccc(/C=C3\NC(=O)N(c4ccccc4)C3=O)o2)ccc1Cl	46	1	-3	-1	82*	4
O=Cc1coc2c(ccc3ccccc32)c1=O	x	-2	x	-1	x	37*
CCOc1ccc(N2CC(C(=O)N3CCCCC3)CC2=O)cc1 (stereo not given)	x	-6	-7	-10	x	3
COC(=O)/C=c1/s/c(=C(/C#N)C(=O)NCc2ccccc2)n(-c2ccccc2)c1=O	-12	-2	-9	1	-16	1
CNc1nc2cc([N+](=O)[O-])c([N+](=O)[O-])cc2nc1NC	-2	7	-2	0	-4	-2
COc1ccc(C(=O)CSc2nccn2C)cc1	x	-1	-3	-1	x	0
Cc1ccc(C(=O)/C=C/NCc2ccc(F)cc2)cc1	2	7	-5	9	-1	31*
Cc1ccc(-c2cn(CCC(=O)O)c(-c3ccc(Cl)nc3)n2)cc1	x	-1	-6	8	x	x
COc1ccc(CNC(=O)C2(C)Cc3c(-c4cccc(NC(C)=O)c4)ccnc3O2)cc1OC (stereo not given)	x	x	-5	x	x	x
Cc1ccc(CNC(=O)C2CCC(=O)N2Cc2ccc(F)cc2)cc1 (stereo not given)	x	-3	-5	-5	x	1
CCc1cc[n+](-c2nc3ccccc3nc2[N-]S(=O)(=O)c2ccc(Br)s2)cc1	-9	12	-6	7	69*	41*
COc1ccc(C(=O)N2CCn3c2nc2ccccc23)cc1	x	-4	-13	4	x	-3
CCCC(=O)n1nc(-c2ccc(Cl)cc2)nc1SC	-2	12	x	32*	-2	2
Cc1cc(NC(=O)Cn2nc(C(F)(F)F)c3c2CCC3)no1	-1	0	x	-5	-3	1
